ChEMBL document CHEMBL3259739, “Synthesis and structure-activity relationship of trisubstituted thiazoles as Cdc7 kinase inhibitors” (Eur J Med Chem, 2014)

These compounds were tested against T1, Testis-specific serine/threonine-protein kinase 1 (Homo sapiens) (UniProt Q9BXA7) (assay: Inhibition of TSSK1B (unknown origin) at 1 uM relative to control). Details: values are per cent of control.
T1 sequence (whole entry): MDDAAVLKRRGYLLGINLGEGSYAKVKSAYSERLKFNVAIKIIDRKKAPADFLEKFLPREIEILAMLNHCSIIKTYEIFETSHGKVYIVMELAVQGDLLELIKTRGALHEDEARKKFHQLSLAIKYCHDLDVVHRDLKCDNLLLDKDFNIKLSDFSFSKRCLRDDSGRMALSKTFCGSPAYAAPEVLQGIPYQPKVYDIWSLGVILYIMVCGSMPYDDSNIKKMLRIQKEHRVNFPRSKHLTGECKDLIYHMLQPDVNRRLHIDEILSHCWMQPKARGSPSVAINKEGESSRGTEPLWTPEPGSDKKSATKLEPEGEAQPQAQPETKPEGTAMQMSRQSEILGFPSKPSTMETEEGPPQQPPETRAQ
In short: (§1)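 KinomeSCAN competitive binding panel of 100 kinases; compounds tested at 1 µM in duplicate; read-out is percent […] control.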
`COc1ccc(-c2nc(-c3ccnc(N)n3)sc2C(N)=O)c(Cl)c1` was tested, and the residual binding, % of control was 83%. In the case of `CCOC(=O)c1sc(-c2ccncc2)nc1O`, the residual binding, % of control is reported as 89%. Work on `NC(=O)c1sc(-c2ccnc(N)n2)nc1-c1ccc(Cl)cc1Cl` yielded a residual binding, % of control of 100%.

The compounds below were run against Serine/threonine-protein kinase pim-1 (Homo sapiens, UniProt P11309) (assay: Inhibition of PIM1 (unknown origin) at 1 uM relative to control). Details: values are per cent of control.
Sequence of Serine/threonine-protein kinase pim-1 (P11309 whole entry, looked up): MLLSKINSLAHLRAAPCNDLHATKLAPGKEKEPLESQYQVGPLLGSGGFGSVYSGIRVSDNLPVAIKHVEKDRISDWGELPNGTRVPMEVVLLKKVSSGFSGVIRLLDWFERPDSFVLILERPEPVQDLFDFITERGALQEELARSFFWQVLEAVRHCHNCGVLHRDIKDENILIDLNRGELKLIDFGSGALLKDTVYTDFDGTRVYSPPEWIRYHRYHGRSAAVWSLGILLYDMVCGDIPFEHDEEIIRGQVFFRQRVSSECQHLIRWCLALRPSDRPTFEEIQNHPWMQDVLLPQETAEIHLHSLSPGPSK
In short: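 The supplementary panel puts Pim1 in the KinomeSCAN competitive binding format; compounds at 1 µM in duplicate; percent […] control.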
`COc1ccc(-c2nc(-c3ccnc(N)n3)sc2C(N)=O)c(Cl)c1` showed a residual binding, % of control of 99%. `CCOC(=O)c1sc(-c2ccncc2)nc1O` was tested, and the residual binding, % of control was 75%. Compound `NC(=O)c1sc(-c2ccnc(N)n2)nc1-c1ccc(Cl)cc1Cl` has a residual binding, % of control of 83%.

The compounds below were run against T2, Serine/threonine-protein kinase PLK4 (Homo sapiens) (UniProt O00444) (assay: Inhibition of PLK4 (unknown origin) at 1 uM relative to control). Details: values are per cent of control.
T2 sequence (whole entry): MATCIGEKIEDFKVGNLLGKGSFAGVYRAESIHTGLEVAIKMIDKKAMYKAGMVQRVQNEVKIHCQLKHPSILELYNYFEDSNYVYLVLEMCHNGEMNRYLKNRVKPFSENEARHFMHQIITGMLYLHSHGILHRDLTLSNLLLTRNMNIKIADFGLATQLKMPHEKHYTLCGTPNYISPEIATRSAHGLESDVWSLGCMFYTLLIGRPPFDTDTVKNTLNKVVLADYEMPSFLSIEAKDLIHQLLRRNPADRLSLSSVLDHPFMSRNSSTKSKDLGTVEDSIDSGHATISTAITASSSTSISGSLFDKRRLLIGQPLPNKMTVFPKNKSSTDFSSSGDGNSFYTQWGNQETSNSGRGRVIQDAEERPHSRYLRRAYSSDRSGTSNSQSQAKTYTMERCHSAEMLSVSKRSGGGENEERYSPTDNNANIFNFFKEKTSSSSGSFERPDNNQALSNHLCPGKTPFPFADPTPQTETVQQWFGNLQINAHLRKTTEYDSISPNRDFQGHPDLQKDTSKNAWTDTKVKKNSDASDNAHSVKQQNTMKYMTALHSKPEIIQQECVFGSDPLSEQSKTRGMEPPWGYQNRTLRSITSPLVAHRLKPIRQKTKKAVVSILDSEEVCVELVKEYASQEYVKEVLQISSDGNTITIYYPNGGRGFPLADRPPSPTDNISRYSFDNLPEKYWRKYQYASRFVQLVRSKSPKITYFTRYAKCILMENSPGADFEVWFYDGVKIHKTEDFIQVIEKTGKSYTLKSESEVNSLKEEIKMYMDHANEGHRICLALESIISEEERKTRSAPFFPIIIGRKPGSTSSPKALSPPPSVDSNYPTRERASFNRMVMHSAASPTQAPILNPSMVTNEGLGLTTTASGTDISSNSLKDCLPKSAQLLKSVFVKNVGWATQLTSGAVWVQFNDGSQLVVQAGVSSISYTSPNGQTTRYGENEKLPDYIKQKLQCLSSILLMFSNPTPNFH
In short: as §1
`COc1ccc(-c2nc(-c3ccnc(N)n3)sc2C(N)=O)c(Cl)c1` gave a residual binding, % of control of 100%. Compound `CCOC(=O)c1sc(-c2ccncc2)nc1O` has a residual binding, % of control of 100%. Compound `NC(=O)c1sc(-c2ccnc(N)n2)nc1-c1ccc(Cl)cc1Cl` has a residual binding, % of control of 92%.

The compounds below were run against Dual specificity protein kinase CLK4 (Homo sapiens) (UniProt Q9HAZ1) (assay: Inhibition of CLK4 (unknown origin) at 1 uM relative to control; values are per cent of control). Details: not given.
Sequence of Dual specificity protein kinase CLK4 (Homo sapiens) (Q9HAZ1 whole entry, looked up): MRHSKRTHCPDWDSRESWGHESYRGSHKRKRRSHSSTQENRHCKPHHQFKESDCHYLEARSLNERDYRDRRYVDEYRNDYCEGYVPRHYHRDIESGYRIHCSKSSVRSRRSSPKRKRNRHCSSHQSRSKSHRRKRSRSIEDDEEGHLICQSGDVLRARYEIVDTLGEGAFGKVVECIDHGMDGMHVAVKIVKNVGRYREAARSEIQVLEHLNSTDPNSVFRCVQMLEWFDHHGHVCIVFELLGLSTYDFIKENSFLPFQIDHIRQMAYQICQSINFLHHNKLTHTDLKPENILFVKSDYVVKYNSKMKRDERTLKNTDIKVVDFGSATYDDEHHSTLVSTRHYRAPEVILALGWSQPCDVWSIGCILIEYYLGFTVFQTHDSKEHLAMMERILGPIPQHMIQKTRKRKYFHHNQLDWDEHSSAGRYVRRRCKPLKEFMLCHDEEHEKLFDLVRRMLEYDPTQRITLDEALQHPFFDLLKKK
`COc1ccc(-c2nc(-c3ccnc(N)n3)sc2C(N)=O)c(Cl)c1` showed a residual activity of 0%. `CCOC(=O)c1sc(-c2ccncc2)nc1O` gave a residual activity of 92%. With `NC(=O)c1sc(-c2ccnc(N)n2)nc1-c1ccc(Cl)cc1Cl` the residual activity was 0%.

The compounds below were run against Mitogen-activated protein kinase 1 (Homo sapiens) (UniProt P28482) (assay: Inhibition of ERK2 (unknown origin) at 1 uM relative to control; values are per cent of control). Details: not given.
Sequence of Mitogen-activated protein kinase 1 (Homo sapiens) (P28482 whole entry): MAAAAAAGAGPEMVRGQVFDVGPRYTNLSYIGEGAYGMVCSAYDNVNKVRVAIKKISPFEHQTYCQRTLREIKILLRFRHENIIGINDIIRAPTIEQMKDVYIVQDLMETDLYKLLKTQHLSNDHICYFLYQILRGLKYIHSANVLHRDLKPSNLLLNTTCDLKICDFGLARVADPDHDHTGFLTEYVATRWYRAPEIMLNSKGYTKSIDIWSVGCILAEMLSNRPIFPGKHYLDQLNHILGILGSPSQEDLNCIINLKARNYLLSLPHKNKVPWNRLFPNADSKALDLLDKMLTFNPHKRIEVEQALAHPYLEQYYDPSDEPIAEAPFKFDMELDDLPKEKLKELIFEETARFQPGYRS
With `COc1ccc(-c2nc(-c3ccnc(N)n3)sc2C(N)=O)c(Cl)c1` the residual activity was 82%. `CCOC(=O)c1sc(-c2ccncc2)nc1O` was tested, and the residual activity was 93%. With `NC(=O)c1sc(-c2ccnc(N)n2)nc1-c1ccc(Cl)cc1Cl` the residual activity was 79%.

What follows are compounds tested against T3, Serine/threonine-protein kinase Chk1 (Homo sapiens) (UniProt O14757) (assay: Inhibition of CHEK1 (unknown origin) at 1 uM relative to control; values are per cent of control). Details: not given.
T3 sequence (whole entry): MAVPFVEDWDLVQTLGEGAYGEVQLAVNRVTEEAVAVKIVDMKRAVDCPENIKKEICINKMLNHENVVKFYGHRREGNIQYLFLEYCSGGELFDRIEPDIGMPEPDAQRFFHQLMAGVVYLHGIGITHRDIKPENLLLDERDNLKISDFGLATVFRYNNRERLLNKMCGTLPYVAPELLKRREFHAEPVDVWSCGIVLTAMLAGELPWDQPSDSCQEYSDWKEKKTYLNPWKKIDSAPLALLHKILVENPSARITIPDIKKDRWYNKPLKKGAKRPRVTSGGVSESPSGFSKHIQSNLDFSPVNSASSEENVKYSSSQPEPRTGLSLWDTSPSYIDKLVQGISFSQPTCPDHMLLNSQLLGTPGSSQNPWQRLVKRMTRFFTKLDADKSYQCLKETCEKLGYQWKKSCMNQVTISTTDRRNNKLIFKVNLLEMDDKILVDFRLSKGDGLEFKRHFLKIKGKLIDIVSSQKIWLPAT
With `COc1ccc(-c2nc(-c3ccnc(N)n3)sc2C(N)=O)c(Cl)c1` the residual activity was 78%. In the case of `CCOC(=O)c1sc(-c2ccncc2)nc1O`, the residual activity is reported as 100%. `NC(=O)c1sc(-c2ccnc(N)n2)nc1-c1ccc(Cl)cc1Cl` was tested, and the residual activity was 100%.

The compounds below were run against Glycogen synthase kinase-3 beta (Homo sapiens) (UniProt P49841) (assay: Inhibition of GSK3B (unknown origin) at 1 uM relative to control; values are per cent of control). Details: not given.
Sequence of Glycogen synthase kinase-3 beta (Homo sapiens) (P49841 whole entry, looked up): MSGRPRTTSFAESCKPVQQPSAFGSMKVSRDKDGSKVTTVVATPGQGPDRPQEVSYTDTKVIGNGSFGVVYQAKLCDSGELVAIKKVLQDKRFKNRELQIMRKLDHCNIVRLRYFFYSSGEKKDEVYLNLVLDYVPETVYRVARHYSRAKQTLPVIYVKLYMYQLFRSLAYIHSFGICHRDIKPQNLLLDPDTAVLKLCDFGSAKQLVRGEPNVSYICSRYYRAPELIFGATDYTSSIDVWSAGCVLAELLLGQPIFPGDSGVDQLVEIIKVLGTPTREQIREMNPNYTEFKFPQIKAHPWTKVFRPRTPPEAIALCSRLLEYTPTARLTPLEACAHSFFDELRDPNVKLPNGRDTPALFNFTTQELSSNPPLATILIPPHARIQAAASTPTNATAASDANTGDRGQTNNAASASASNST
`COc1ccc(-c2nc(-c3ccnc(N)n3)sc2C(N)=O)c(Cl)c1` gave a residual activity of 6.8%. In the case of `CCOC(=O)c1sc(-c2ccncc2)nc1O`, the residual activity is reported as 100%. With `NC(=O)c1sc(-c2ccnc(N)n2)nc1-c1ccc(Cl)cc1Cl` the residual activity was 6.4%.
